In ChEMBL document CHEMBL1250523, “Synthesis and biological activities of new di- and trimeric quinoline derivatives” (Bioorg Med Chem, 2010):

Experiments:
Type in all cases: protein assay
[1] = biological target: Bcl-xL/BAX (Homo sapiens, UniProt Q07812+Q07817); assay: Inhibition of GST-tagged Bcl-xl/FITC-conjugated Bax interaction by fluorescence polarisation assay
[2] = biological target: Bcl-xL/BAK (Homo sapiens, UniProt Q07817); assay: Inhibition of GST-tagged […]/FITC-conjugated Bak interaction by fluorescence polarisation assay
Bcl-xL/BAK, sequence (Q07817 whole entry, the tested form may be a part): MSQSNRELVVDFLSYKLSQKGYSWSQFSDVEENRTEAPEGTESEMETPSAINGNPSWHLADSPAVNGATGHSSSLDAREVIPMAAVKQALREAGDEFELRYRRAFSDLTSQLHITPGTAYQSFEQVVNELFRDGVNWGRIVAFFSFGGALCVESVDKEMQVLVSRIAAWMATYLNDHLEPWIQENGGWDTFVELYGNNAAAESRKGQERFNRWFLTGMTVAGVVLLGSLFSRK
Bcl-xL/BAK, sequence (Q16611 whole entry, further chain, the tested form may be a part): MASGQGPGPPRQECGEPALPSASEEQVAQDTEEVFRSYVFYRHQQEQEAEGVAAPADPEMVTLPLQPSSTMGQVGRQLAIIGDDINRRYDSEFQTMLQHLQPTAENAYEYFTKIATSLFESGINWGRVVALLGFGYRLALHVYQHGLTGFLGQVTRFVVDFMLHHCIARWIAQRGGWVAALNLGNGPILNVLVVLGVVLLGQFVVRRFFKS

[3] = biological target: Bcl-xL/BH3-interacting domain death agonist (Homo sapiens, UniProt Q07817); assay: Inhibition of GST-tagged Bcl-xl/FITC-conjugated Bid interaction by fluorescence polarisation assay
Bcl-xL/BH3-interacting domain death agonist, sequence (Q07817 whole entry, the tested form may be a part): as the sequence (Q07817 whole entry, the tested form may be a part) above
Bcl-xL/BH3-interacting domain death agonist, sequence (P55957 whole entry, further chain, the tested form may be a part): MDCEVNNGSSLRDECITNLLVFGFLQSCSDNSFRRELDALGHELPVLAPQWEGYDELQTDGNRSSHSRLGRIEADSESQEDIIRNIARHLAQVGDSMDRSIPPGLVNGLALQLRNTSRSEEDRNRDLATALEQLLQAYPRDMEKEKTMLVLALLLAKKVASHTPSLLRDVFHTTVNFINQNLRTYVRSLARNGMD

[4] = biological target: Apoptosis regulator BAX/Bcl-2-related protein A1 (Homo sapiens, UniProt Q07812+Q16548); assay: Inhibition of GST-tagged Bfl-1/FITC-conjugated Bax interaction by fluorescence polarisation assay
Apoptosis regulator BAX/Bcl-2-related protein A1, sequence (Q07812 whole entry, the tested form may be a part): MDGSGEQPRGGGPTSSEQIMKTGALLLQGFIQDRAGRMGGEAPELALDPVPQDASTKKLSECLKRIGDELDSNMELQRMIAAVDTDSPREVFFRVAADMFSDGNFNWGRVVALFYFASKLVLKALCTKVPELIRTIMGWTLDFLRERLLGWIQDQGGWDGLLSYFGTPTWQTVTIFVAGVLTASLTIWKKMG
Apoptosis regulator BAX/Bcl-2-related protein A1, sequence (Q16548 whole entry, the tested form may be a part): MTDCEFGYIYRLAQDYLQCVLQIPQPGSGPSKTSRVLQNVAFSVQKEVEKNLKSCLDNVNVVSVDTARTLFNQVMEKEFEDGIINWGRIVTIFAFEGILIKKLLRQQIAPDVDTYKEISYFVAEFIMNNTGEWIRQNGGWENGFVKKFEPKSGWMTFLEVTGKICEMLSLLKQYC
Summary of the method: (§1)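 Recombinant GST-fused anti-apoptotic protein (Bcl-xl, Bcl-2, Bfl-1 or Mcl-1, each lacking its C-terminal tail) at 100 nM, incubated in the dark with 15 nM N-terminally FITC-labelled BH3 peptide (Bak, Bax, Bid or Bim) and a range of compound concentrations. Fluorescence polarisation was read, and IC50 was derived from the concentration-response curve.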

[5] = biological target: Apoptosis regulator BAX/Induced myeloid leukemia cell differentiation protein Mcl-1 (Homo sapiens, UniProt Q07812+Q07820); assay: Inhibition of GST-tagged Mcl-1/FITC-conjugated Bax interaction by fluorescence polarisation assay; summary of the method: as §1
Apoptosis regulator BAX/Induced myeloid leukemia cell differentiation protein Mcl-1, sequence (Q07820 whole entry): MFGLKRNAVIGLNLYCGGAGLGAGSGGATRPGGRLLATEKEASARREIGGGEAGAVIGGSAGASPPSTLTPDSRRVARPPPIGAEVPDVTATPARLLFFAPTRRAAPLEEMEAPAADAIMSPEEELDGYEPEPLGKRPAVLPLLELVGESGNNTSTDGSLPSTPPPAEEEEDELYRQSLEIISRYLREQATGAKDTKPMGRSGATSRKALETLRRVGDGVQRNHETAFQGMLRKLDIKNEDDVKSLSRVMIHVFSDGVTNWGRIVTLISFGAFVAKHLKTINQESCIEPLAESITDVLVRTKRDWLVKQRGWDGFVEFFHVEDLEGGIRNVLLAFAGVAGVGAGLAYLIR
Apoptosis regulator BAX/Induced myeloid leukemia cell differentiation protein Mcl-1, sequence (Q07812 whole entry): as the sequence (Q07812 whole entry, the tested form may be a part) above

[6] = biological target: Apoptosis regulator BAX/Bcl-2 (Homo sapiens, UniProt P10415+Q07812); assay: Inhibition of GST-tagged Bcl-2/FITC-conjugated Bax interaction by fluorescence polarisation assay; summary of the method: as §1
Apoptosis regulator BAX/Bcl-2, sequence (P10415 whole entry): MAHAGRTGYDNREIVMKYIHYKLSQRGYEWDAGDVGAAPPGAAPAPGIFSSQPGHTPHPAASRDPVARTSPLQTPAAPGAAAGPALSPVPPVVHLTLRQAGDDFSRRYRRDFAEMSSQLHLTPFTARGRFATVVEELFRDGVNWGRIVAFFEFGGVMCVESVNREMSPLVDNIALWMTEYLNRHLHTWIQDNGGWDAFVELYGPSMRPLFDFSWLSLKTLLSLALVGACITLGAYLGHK
Apoptosis regulator BAX/Bcl-2, sequence (Q07812 whole entry): as the sequence (Q07812 whole entry, the tested form may be a part) above

[7] = biological target: Bcl-xL/Bcl-2-like protein 11 (Homo sapiens, UniProt Q07817); assay: Inhibition of GST-tagged Bcl-xl/FITC-conjugated Bim interaction by fluorescence polarisation assay
Bcl-xL/Bcl-2-like protein 11, sequence (Q07817 whole entry): as the sequence (Q07817 whole entry, the tested form may be a part) above
Bcl-xL/Bcl-2-like protein 11, sequence (O43521 whole entry, further chain): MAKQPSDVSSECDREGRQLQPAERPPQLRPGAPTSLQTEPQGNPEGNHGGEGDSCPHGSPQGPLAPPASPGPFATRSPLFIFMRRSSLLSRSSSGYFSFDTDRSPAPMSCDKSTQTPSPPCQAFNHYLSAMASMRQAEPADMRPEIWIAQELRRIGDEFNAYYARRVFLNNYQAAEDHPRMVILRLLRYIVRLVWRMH

[8] = biological target: Bcl-xL/Bcl-2-binding component 3 (Homo sapiens, UniProt Q07817+Q9BXH1); assay: Inhibition of GST-tagged Bcl-xl/FITC-conjugated PUMA interaction by fluorescence polarisation assay
Bcl-xL/Bcl-2-binding component 3, sequence (Q07817 whole entry): as the sequence (Q07817 whole entry, the tested form may be a part) above
Bcl-xL/Bcl-2-binding component 3, sequence (Q9BXH1 whole entry): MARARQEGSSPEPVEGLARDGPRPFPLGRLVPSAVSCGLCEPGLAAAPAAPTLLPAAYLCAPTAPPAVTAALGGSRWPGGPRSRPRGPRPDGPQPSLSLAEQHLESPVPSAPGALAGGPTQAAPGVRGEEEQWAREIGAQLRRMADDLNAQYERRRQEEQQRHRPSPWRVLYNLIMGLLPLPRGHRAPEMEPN

Bcl-xL/BAX, sequence (Q07817 whole entry): as the sequence (Q07817 whole entry, the tested form may be a part) above
Bcl-xL/BAX, sequence (Q07812 whole entry): as the sequence (Q07812 whole entry, the tested form may be a part) above

Row | Structure (SMILES) | IC50 [1] | IC50 [2] | IC50 [3] | IC50 [4] | IC50 [5] | IC50 [6] | IC50 [7] | IC50 [8]
1 | CCC(C)c1cc(-c2cc3c(CC(C)C)cc(-c4cc5c(C(C)C)cccc5nc4OC)cc3nc2OC)cc2nc(OC)ccc12 (racemic) | 26 µM | 25 µM | 27 µM | 68 µM | 45.5 µM | 43 µM | 92.5 µM | 42 µM
2 | COc1ccc2c(CC(C)C)cc(-c3cc4c(C(C)C)cccc4nc3OC)cc2n1 | > 1000 µM | > 1000 µM | > 1000 µM | – | – | – | 29 µM | > 1000 µM
3 | CCOc1nc2ccccc2cc1-c1cc(C(C)C)c2cc(-c3cc(C(C)C)c4ccc(OC)nc4c3)c(OC)nc2c1 | 243 µM | 74 µM | 21 µM | – | – | – | 47 µM | 54 µM
